Tests used:
CCRF-CEM = test: Concentration inhibiting 50% of mock-infected CEM cells.; type: functional; conditions: Homo sapiens
In short: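 Uninfected (mock-infected) CEM-SS cultures exposed to drug. Viability by XTT, expressed as percent of drug-free control. CC50 is the concentration causing 50% cell death. Triplicates on each plate, two sister plates averaged.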

[1] = target: T1, Human immunodeficiency virus type 1 reverse transcriptase (Human immunodeficiency virus 1, UniProt Q72547); test: Inhibition of HIV-1 Reverse transcriptase using poly-(ra)-oligo(dt) as the template primer.; conditions: read-out: IC50
In short: (§1)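 Purified p66/51 HIV-1 reverse transcriptase. Inhibition read as incorporation of [32P]-TTP into poly(rA)·oligo(dT) or of [32P]GTP into poly(rC)·oligo(dG) homopolymer template-primer.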

CEM-SS [2] = test: 50% inhibitory concentration for cytopathicity of HIV-1 RF in CEM-SS cells; NA=Not active (EC50 uM); type: functional, cell-based, Homo sapiens
In short: (§2)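 CEM-SS cells infected with HIV-1 RF; drug-induced protection from viral cytopathic effect read by XTT, as percent of uninfected drug-free control. EC50 is the concentration giving 50% protection. Triplicate wells on each plate, two sister plates; the plate EC50s (each a triplicate average) were averaged. XTT results were confirmed by supernatant RT and p24 levels. NA means no inhibition up to the concentration cytotoxic to uninfected cells.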

[3] = target: T1, Human immunodeficiency virus type 1 reverse transcriptase; test: Inhibition of HIV-1 Reverse transcriptase using poly-(rc)-oligo(dg) as the template primer.; in short: as §1
[4] = Therapeutic index was determined for the compound as CC50/EC50; conditions: read-out: TI
In short: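 Ratio of CC50 (XTT viability, uninfected CEM-SS) to EC50 (XTT protection from HIV-1 RF cytopathicity in CEM-SS). Both values come from triplicates on each plate, two sister plates averaged. NA means no antiviral inhibition up to the cytotoxic concentration.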

CEM-SS [5] = test: 50% inhibitory concentration for cytopathicity of HIV-1 RF in CEM-SS cells.; type: functional, cell-based; conditions: Homo sapiens; in short: as §2
CEM-SS [6] = test: 50% inhibitory concentration for cytopathicity of HIV-1 RF in CEM-SS cells; NA=Not active; type: functional, cell-based, Homo sapiens; in short: as §2
[7] = target: T1, Human immunodeficiency virus type 1 reverse transcriptase; test: Inhibition of HIV-1 Reverse transcriptase using poly-(rc)-oligo(dg) as the template primer; NI=No inhibition
In short: (§3)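 Purified p66/51 HIV-1 reverse transcriptase. Inhibition read as incorporation of [32P]-TTP into poly(rA)·oligo(dT) or of [32P]GTP into poly(rC)·oligo(dG) homopolymer template-primer. IC50 taken as concentration giving 50% inhibition.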

[8] = target: T1, Human immunodeficiency virus type 1 reverse transcriptase; test: Inhibition of HIV-1 Reverse transcriptase using poly-(ra)-oligo(dt) as the template primer; no inhibition; in short: as §3
CEM-SS [9] = test: Inhibition of cytopathic effect of HIV-1 RT containing the specified mutation K103N in CEM-SS cells.; type: functional, cell-based, Homo sapiens
CEM-SS [10] = test: Inhibition of cytopathic effect of HIV-1 RT containing the specified mutation Y181C in CEM-SS cells.; type: functional, cell-based, Homo sapiens
CEM-SS [11] = test: Inhibition of cytopathic effect of HIV-1 RT containing the specified mutation Y181C resistant to AZT in CEM-SS cells.; type: functional, cell-based, Homo sapiens
[12] = tested on: Human immunodeficiency virus 1; test: Inhibition of cytopathic effect of HIV-1 strain wild type enzyme NL4-3 in CEM-SS cells.; type: functional, organism-based; conditions: Human immunodeficiency virus 1, CEM-SS
CEM-SS [13] = test: Inhibition of cytopathic effect of HIV-1 RT containing the specified mutation L100I in CEM-SS cells.; type: functional, cell-based, Homo sapiens
CEM-SS [14] = test: Fold resistance of HIV-1 RT containing the specified mutation V179D in CEM-SS cells.; type: functional, Homo sapiens
CEM-SS [15] = test: Fold resistance of HIV-1 RT containing the specified mutation A98G in CEM-SS cells.; type: functional, Homo sapiens
CEM-SS [16] = test: Fold resistance of the specific mutation in RT to the compound; S=Enhanced sensitivity; type: functional, cell-based; conditions: Homo sapiens
CEM-SS [17] = test: Fold resistance of HIV-1 RT containing the specified mutation K103N in CEM-SS cells; NC=No significant change in sensitivity; type: functional, cell-based; conditions: Homo sapiens
CEM-SS [18] = test: Fold resistance of HIV-1 RT containing the specified mutation Y181C in CEM-SS cells.; type: functional, Homo sapiens
CEM-SS [19] = test: Fold resistance of HIV-1 RT containing the specified mutation 4X AZT in CEM-SS cells; S=Enhanced sensitivity; type: functional, cell-based; conditions: Homo sapiens
CEM-SS [20] = test: Fold resistance of HIV-1 RT containing the specified mutation K101E in CEM-SS cells.; type: functional, Homo sapiens
CEM-SS [21] = test: Fold resistance of HIV-1 RT containing the specified mutation Y188C in CEM-SS cells.; type: functional, Homo sapiens
CEM-SS [22] = test: Fold resistance of HIV-1 RT containing the specified mutation V106A in CEM-SS cells.; type: functional, Homo sapiens

| Structure (SMILES) | CC50 (CCRF-CEM) [µM] | IC50 [1] [µM] | EC50 (CEM-SS [2]) | IC50 [3] [µM] | EC50 (CEM-SS [5]) [µM] | also measured |
| --- | --- | --- | --- | --- | --- | --- |
| CCNC(=O)OCCCCC=C(c1cc(Cl)c(OC)c(C(=O)OC)c1)c1cc(Cl)c(OC)c(C(=O)OC)c1 | 8.4 | 1.2 | Not Active | 3.2 |  |  |
| COC(=O)CCCCC=C(c1cc(Cl)c(OC)c(C(=O)OC)c1)c1cc(Cl)c(OC)c(C(=O)OC)c1 | 152 | 3.35 |  | 0.47 | 1.5 | selectivity ratio [4]: 101 |
| CCC1(CCCC=C(c2cc(Cl)c(OC)c(CO)c2)c2cc(Cl)c(OC)c(CO)c2)OCCO1 | 16.9 | 31.6 | Not Active | 3.2 |  |  |
| COC(=O)CCCC=C(c1cc(F)c(OC)c(C(=O)OC)c1)c1cc(F)c(OC)c(C(=O)OC)c1 | 68.3 |  |  |  | 1.9 | selectivity ratio [4]: 35.9 |
| CCC(=O)CCCC=C(c1cc(Cl)c(OC)c(C=O)c1)c1cc(Cl)c(OC)c(C=O)c1 | 1.13 |  |  |  |  | EC50 (CEM-SS [6]): Not Active |
| COC(=O)CCC=C(c1cc(Cl)c(OC)c(C(=O)OC)c1)c1cc(Cl)c(OC)c(C(=O)OC)c1 | 29.4 | > 100 |  | 7.2 | 4.8 | selectivity ratio [4]: 6.1 |
| CCC1(CCCC=C(c2cc(Cl)c(OC)c(C(=O)OC)c2)c2cc(Cl)c(OC)c(C(=O)OC)c2)OCCO1 | 19.9 |  | Not Active |  |  | IC50 [7]: Not Active; IC50 [8]: Not Active |
| COC(=O)CCCC=C(c1cc(Cl)c(OC)c(C(=O)OC)c1)c1cc(Cl)c(OC)c(C(=O)OC)c1 | 31.6 |  |  |  |  | EC50 (CEM-SS [9]): > 50 µM; EC50 (CEM-SS [10]): > 50 µM; EC50 (CEM-SS [11]): > 50 µM; EC50 [12]: 1.78 µM; EC50 (CEM-SS [13]): > 0.16 µM |
| COC(=O)c1cc(C(=CCCCCN=[N+]=[N-])c2cc(Cl)c(OC)c(C(=O)OC)c2)cc(Cl)c1OC | 176 | 0.8 |  | 1.3 | 7.1 |  |
| CCCCCC=C(c1cc(Br)c(OC)c(C(=O)OC)c1)c1cc(Br)c(OC)c(C(=O)OC)c1 |  |  |  |  |  | Fold resistance (CEM-SS [14]): >8; Fold resistance (CEM-SS [15]): 2; Fold resistance (CEM-SS [16]): Enhanced sensitivity; Fold resistance (CEM-SS [17]): No significant changed; Fold resistance (CEM-SS [18]): >8; Fold resistance (CEM-SS [19]): Enhanced sensitivity; Fold resistance (CEM-SS [20]): >8; Fold resistance (CEM-SS [21]): >8; Fold resistance (CEM-SS [22]): >8 |
| COC(=O)CCCCC(c1cc(Cl)c(OC)c(C(=O)OC)c1)c1cc(Cl)c(OC)c(C(=O)OC)c1 | 21.3 |  | Not Active | 100 |  |  |

From ChEMBL document CHEMBL1132112, “Novel modifications in the alkenyldiarylmethane (ADAM) series of non-nucleoside reverse transcriptase inhibitors” (J Med Chem, 1999)
